Source: PMC10125284 (ACS Bio & Med Chem Au, 2022)
Entries after “also recorded” stand apart in the source; their conditions may differ. Read-outs that look alike come from different tables or passages of the source.

Tests used:
Tsr [1] = biological target: T1, Tsr (Escherichia coli, UniProt P02942); experiment: Microfluidic chemotaxis assay, UU1250 expressing Tsr as sole receptor; format: cell-based; details: UU1250 expressing wild-type Tsr as sole receptor and GFP
Tsar [2] = biological target: T2, Tsar (Escherichia coli, UniProt P02942+P07017); experiment: Microfluidic chemotaxis assay, UU1250 expressing hybrid Tsar as sole receptor; format: cell-based; details: cells expressing hybrid Tsar as sole receptor
Tsr^N68A [3] = biological target: T3, Tsr^N68A (Escherichia coli, UniProt P02942, N68A); experiment: Microfluidic chemotaxis assay, cells expressing Tsr^N68A as sole receptor; format: cell-based
Tsr^R64A = Tsr^R64A (Escherichia coli, UniProt P02942, R64A); experiment: Microfluidic chemotaxis assay, cells expressing Tsr^R64A as sole receptor; format: cell-based
Tasr [4] = biological target: T4, Tasr (Escherichia coli, UniProt P02942+P07017); experiment: Microfluidic chemotaxis assay, UU1250 expressing hybrid Tasr as sole receptor; format: cell-based; details: cells expressing hybrid Tasr as sole receptor
Tar [5] = biological target: T5, Tar (Escherichia coli, UniProt P07017); experiment: Microfluidic chemotaxis assay, UU1250 expressing Tar as sole receptor; format: cell-based; details: cells expressing Tar as sole receptor
Tsr [6] = biological target: T1, Tsr; experiment: FRET; format: cell-based; details: for effect of adaptation to L-serine on FRET response to ligand: Tsr adapted to 200 μM L-serine; for FRET response (kinase activity): Tsr as sole receptor, buffer-adapted
Tsr^N68A [7] = biological target: T3, Tsr^N68A; experiment: FRET assay, cells expressing Tsr^N68A as sole receptor; format: cell-based
[8] = test system: wild-type E. coli strain RP437; experiment: Microfluidic chemotaxis assay, wild-type strain RP437; format: cell-based, Escherichia coli; details: wild-type E. coli RP437, all five chemoreceptors
Tsr-LBD [9] = biological target: T6, Tsr-LBD (Escherichia coli, UniProt P02942); experiment: Microscale thermophoresis; format: binding; details: for binding to Tsr-LBD in competition (MST): pocket saturated with high concentration of L-serine (25 mM)
T6 sequence (P02942 30-190): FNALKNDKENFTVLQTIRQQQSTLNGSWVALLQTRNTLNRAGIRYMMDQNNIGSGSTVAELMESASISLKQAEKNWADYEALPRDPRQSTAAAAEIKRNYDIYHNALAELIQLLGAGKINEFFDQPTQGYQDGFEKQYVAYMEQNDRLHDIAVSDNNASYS
Method in brief: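 Tsr residues 30-190 carrying an N-terminal 6×His tag were expressed in E. coli after 1 mM IPTG induction for 6 h at 28 °C. The protein was purified by Ni affinity and gel filtration (50 mM Tris-HCl pH 8.0, 200 mM NaCl) and labelled with a RED-tris-NTA His-tag dye. Compound serial dilutions in HEPES buffer were mixed 1:1 with protein and read in capillaries at 60% excitation and 20% MST power. Kd came from dose-response fits of normalised traces, temperature-jump/thermophoresis mode.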

Tsr^R64AN68A = Tsr^R64AN68A (Escherichia coli, UniProt P02942, N68A/R64A); experiment: Microfluidic chemotaxis assay, cells expressing Tsr^R64AN68A as sole receptor; format: cell-based
Tsr-LBD [10] = biological target: T6, Tsr-LBD; details: read-out: Kd, previously reported; cited from earlier work
Tasr [11] = biological target: T4, Tasr; experiment: FRET assay, cells expressing Tasr as sole receptor; format: cell-based
Tar [12] = biological target: T5, Tar; experiment: FRET assay, cells expressing Tar as sole receptor; format: cell-based
wild-type RP437 = experiment: FRET assay, wild-type RP437; format: cell-based, Escherichia coli
Tsar [13] = biological target: T2, Tsar; experiment: FRET assay, cells expressing Tsar as sole receptor; format: cell-based

Chain of Tsr^R64A (P02942 whole entry R64A): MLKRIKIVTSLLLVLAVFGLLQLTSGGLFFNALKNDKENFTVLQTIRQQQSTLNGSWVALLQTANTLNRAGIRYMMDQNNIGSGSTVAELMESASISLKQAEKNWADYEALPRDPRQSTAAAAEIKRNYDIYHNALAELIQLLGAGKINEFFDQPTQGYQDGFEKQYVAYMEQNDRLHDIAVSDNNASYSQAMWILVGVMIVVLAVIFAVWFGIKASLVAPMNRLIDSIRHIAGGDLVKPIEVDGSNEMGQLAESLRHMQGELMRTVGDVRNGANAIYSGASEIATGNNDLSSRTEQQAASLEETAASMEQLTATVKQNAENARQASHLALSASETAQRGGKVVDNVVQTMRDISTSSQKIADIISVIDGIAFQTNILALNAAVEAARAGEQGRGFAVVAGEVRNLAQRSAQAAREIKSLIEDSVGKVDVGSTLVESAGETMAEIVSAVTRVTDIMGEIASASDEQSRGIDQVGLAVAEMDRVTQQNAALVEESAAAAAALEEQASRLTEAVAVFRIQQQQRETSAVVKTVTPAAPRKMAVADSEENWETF
T5 sequence (P07017 whole entry): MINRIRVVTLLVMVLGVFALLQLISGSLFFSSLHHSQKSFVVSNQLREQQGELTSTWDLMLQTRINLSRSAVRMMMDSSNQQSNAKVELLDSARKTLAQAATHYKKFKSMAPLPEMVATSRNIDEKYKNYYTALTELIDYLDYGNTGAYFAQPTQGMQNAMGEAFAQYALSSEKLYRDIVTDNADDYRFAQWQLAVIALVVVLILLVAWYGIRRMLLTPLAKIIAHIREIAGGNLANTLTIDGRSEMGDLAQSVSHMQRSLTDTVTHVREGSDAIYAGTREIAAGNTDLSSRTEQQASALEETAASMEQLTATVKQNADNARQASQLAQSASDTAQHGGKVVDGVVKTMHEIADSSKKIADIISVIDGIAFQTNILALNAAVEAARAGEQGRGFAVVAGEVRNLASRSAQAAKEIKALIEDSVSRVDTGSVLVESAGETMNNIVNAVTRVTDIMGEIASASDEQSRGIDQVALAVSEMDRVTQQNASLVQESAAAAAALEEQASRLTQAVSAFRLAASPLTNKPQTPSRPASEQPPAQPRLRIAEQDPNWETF
T1 sequence (P02942 whole entry): as the sequence (P02942 whole entry R64A) above, with A64R counted along it
T4 sequence (P07017 1-199): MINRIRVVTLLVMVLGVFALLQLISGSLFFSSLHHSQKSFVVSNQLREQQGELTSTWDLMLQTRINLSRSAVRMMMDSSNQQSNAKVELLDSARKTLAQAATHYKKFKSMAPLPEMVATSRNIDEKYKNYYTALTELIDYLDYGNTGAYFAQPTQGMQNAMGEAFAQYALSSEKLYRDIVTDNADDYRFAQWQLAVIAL
T4 sequence (P02942 202-551): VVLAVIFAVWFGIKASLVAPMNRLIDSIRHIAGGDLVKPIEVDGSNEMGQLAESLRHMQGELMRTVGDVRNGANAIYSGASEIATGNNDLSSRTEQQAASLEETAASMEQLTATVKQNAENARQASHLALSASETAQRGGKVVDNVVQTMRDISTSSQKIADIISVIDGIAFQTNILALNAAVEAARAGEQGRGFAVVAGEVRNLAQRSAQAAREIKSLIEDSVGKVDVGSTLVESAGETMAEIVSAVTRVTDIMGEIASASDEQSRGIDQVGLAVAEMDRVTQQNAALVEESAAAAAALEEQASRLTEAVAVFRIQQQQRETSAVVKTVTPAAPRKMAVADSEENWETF
T3 sequence (P02942 whole entry N68A): as the sequence (P02942 whole entry R64A) above, with A64R, N68A counted along it
T2 sequence (P02942 1-201): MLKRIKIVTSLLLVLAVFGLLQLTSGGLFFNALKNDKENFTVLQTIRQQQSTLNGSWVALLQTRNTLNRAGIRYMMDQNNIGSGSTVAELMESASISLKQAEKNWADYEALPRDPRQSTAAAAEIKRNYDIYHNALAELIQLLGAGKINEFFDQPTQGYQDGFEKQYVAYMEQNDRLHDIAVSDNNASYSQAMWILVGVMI
T2 sequence (P07017 200-553): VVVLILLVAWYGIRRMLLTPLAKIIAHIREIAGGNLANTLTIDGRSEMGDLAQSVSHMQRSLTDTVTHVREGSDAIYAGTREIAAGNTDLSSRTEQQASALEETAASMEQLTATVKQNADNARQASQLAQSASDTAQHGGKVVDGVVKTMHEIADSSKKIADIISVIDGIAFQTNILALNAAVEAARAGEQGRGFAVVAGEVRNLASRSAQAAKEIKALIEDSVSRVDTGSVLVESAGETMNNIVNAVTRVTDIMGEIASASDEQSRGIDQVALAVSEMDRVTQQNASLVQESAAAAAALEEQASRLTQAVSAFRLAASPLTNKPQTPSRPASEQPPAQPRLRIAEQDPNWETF
Chain of Tsr^R64AN68A (P02942 whole entry R64A/N68A, the tested form may be a part): as the sequence (P02942 whole entry R64A) above, with N68A counted along it

Row | Compound | chemotactic response (microfluidic) (Tsr [1]) | chemotactic response (microfluidic) (Tsar [2]) | chemotactic response (microfluidic), compared with wild-type Tsr (Tsr^N68A [3]) | chemotactic response (microfluidic), compared with wild-type Tsr (Tsr^R64A) | chemotactic response (microfluidic) (Tasr [4]) | chemotactic response (microfluidic) (Tar [5]) | effect of adaptation to L-serine on FRET response to ligand (Tsr [6]) | FRET response (kinase activity) (Tsr [6]) | FRET response (Tsr^N68A [7]) | chemotactic response (microfluidic) [8] | Kd (Tsr-LBD [9]) | binding to Tsr-LBD in competition (MST) (Tsr-LBD [9]) | chemotactic response (microfluidic), compared with wild-type Tsr (Tsr^R64AN68A) | Kd (Tsr-LBD [10]) | FRET response (Tasr [11]) | FRET response (Tar [12]) | FRET response (wild-type RP437) | FRET response (Tsar [13])
1 | CC(C)C[C@H](N)C(=O)O [L-leucine] | repellent response | repellent responses | attractant response | no response or much weaker responses | no response | no response | significantly inhibited | repellent response | strong attractant response | repellent responses | 23.6 ± 6.8 mM | could not bind | no response or much weaker responses | – | – | – | – | –
2 | N[C@@H](CO)C(=O)O [L-serine] | drifted up the L-serine gradient | – | weaker attractant responses | weaker attractant responses | – | – | – | attractant response | – | – | 0.207 mM | – | weaker attractant responses | 0.0356 mM | – | – | – | –
3 | NC1(C(=O)O)CCCCC1 [ACHC, 1-aminocyclohexanecarboxylic acid] | robust repellent response | robust repellent responses | weaker repellent responses; also recorded: weak repellent response | weaker repellent responses | did not show obvious responses | did not show obvious responses | significantly inhibited | repellent response | – | robust repellent responses | 10.6 ± 2.4 mM | could not bind | weaker repellent responses | – | no or only a weak response | no or only a weak response | repellent response | repellent response
